The results in this text go back to ChEMBL document CHEMBL4118144, “Design, Synthesis, and Testing of Potent, Selective Hepsin Inhibitors via Application of an Automated Closed-Loop Optimization Platform” (J Med Chem, 2018).

The source made the active and inactive calls. No cut-off for these calls is given here.

Data set [1] in a line: Half life in mouse liver microsomes at 3 uM preincubated for 5 mins followed by NADPH addition by LC-MS/MS analysis. Type of data set: ADME, microsome.
Data set [2] can be described thus: Half life in human liver microsomes at 3 uM preincubated for 5 mins followed by NADPH addition by LC-MS/MS analysis. It is filed as ADME, microsome. In general terms: Liver microsomes are vesicles of endoplasmic reticulum, rich in cytochrome P450 enzymes.
The target of data set [3] is Serine protease hepsin (Homo sapiens, UniProt P05981, D161E/R162K). Kind of data set: Inhibition of recombinant C-terminal His10-tagged human Hepsin (R45 to […] residues) D161E/ R162K double mutant expressed in mouse NS0 cells using Boc-QRR-AMC as substrate after 15 mins by manual fluorescence assay.
The target of data set [4] is T1, Serine protease hepsin (Homo sapiens, UniProt P05981). Description: Inhibition of doxycycline induced Hepsin in human MCF10A cells assessed as prevention in loss of HAI-1 level at 10 uM preincubated for 30 mins followed by doxycycline addition measured after 6 hrs by Immunoblot assay. Type of data set: cell-based. Put shortly: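 MCF10A-Indu20-hepsin cells (Dox-inducible hepsin) pretreated 30 min with compound or DMSO, then hepsin induced with 100 ng/mL doxycycline for 6 h; HAI-1 protein scored by immunoblot.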
T1 sequence (P05981 1-162 limits assumed): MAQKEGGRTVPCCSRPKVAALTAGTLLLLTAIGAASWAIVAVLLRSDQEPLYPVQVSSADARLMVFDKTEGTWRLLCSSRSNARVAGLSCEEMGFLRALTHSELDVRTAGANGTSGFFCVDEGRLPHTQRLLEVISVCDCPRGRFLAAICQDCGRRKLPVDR
T1 sequence (P05981 163-417 limits assumed): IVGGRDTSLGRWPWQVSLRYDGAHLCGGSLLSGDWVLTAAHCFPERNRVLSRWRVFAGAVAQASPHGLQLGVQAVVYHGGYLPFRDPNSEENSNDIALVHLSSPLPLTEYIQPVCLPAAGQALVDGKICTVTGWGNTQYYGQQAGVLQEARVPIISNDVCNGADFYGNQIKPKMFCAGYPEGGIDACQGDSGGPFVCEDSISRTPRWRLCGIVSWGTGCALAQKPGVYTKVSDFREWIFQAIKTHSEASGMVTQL
Background: A western blot detects proteins with antibodies after separation by electrophoresis.

Data set [5] deals with T1, Serine protease hepsin. Description: Inhibition of hepsin-mediated conversion of Pro-HGF into active form in human Hs578T cells assessed as decrease in MET phosphorylation at 1 to 10 uM preincubated for 30 mins followed by recombinant human pro-HGF addition measured after 30 mins by immunoblot method. It is filed as cell-based. The procedure, abridged:
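Hs578T or HCC1937 breast cells incubated with DMSO or inhibitor, then 50 ng/mL recombinant human Pro-HGF added; MET pathway activation (phospho-MET) assessed by immunoblotting.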

Data set [6] deals with Prothrombin (Homo sapiens) (UniProt P00734). Description: Inhibition of human thrombin using Z-Gly-Pro-Arg-AMC as substrate at 10 uM after 60 mins by fluorescence spectrophotometric method relative to control. The procedure, abridged: (§1)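 Panel of ten serine proteases; percent inhibition read at compound concentrations of 1 µM and 10 µM, each value the mean of 2 experiments.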

The target in data set [7] is T2, Chymase (Homo sapiens) (UniProt P23946).
T2 sequence (whole entry): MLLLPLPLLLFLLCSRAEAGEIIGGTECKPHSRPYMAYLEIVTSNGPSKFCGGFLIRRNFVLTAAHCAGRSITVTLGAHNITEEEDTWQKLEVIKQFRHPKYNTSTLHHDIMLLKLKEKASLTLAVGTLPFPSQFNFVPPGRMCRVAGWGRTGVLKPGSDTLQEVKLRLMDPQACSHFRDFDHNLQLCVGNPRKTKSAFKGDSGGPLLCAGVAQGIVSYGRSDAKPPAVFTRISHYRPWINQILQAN
Kind of data set: Inhibition of human chymase using Suc-Ala-Ala-Pro-Phe-AMC as substrate at 1 uM after 120 mins by fluorescence spectrophotometric method relative to control. Put shortly: as §1

In data set [8] the target is T3, Neutrophil elastase (Homo sapiens) (UniProt P08246).
T3 sequence (whole entry): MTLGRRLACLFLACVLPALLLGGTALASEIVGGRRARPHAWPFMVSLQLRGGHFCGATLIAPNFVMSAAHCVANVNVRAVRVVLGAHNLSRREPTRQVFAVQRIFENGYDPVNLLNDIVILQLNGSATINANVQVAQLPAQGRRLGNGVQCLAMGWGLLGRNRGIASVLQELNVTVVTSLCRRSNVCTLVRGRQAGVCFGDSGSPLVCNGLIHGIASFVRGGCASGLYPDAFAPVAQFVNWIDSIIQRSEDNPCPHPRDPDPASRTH
Kind of data set: Inhibition of elastase (unknown origin) at 1 uM relative to control. The procedure, abridged:
as §1

The target of data set [9] is Dipeptidyl peptidase 4 (Homo sapiens) (UniProt P27487). Description: Inhibition of recombinant full length human dipeptidyl peptidase 4 using GP-AMC as substrate at 10 uM after 10 mins by fluorescence spectrophotometric method relative to control. Put shortly: as §1
Dipeptidyl peptidase 4 (Homo sapiens), sequence (P27487 whole entry, looked up): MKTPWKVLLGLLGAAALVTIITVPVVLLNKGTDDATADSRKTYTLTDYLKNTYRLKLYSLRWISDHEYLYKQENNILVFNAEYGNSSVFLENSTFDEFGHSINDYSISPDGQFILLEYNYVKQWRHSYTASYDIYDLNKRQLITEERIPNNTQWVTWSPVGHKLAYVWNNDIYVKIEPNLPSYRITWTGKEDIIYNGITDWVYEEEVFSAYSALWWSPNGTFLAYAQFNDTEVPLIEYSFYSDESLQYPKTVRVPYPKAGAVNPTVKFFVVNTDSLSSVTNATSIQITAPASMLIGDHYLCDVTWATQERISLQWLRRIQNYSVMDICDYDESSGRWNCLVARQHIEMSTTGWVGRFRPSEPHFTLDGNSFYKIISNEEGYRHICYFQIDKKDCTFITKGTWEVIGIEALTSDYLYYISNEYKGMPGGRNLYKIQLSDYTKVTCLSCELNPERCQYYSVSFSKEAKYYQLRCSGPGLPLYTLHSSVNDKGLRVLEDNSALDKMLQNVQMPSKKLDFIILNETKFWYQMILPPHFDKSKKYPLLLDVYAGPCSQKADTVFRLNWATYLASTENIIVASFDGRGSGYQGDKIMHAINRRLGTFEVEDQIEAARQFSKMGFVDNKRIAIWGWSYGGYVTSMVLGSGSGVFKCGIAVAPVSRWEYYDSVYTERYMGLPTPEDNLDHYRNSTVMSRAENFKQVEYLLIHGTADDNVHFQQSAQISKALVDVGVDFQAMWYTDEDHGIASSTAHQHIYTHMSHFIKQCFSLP
In data set [10] the target is Tryptase (Homo sapiens) (UniProt Q9BZJ3+Q15661+Q9NRR2). Description: Inhibition of recombinant full length human tryptase usingZ-Gly-Pro-Arg-AMC as substrate at 1 uM after 60 mins by fluorescence spectrophotometric method relative to control. It is filed as protein assay. The procedure, abridged: as §1
Data set [11] addresses T4, Trypsin (Homo sapiens) (UniProt P07477+P07478+P35030). Description: Inhibition of human trypsin using Z-Gly-Pro-Arg-AMC as substrate at 1 uM after 60 mins by fluorescence spectrophotometric method relative to control. Type of data set: protein assay. The procedure, abridged:
as §1

Data set [12] has as its target T4, Trypsin (Homo sapiens). Description: Inhibition of human trypsin using Z-Gly-Pro-Arg-AMC as substrate at 10 uM after 60 mins by fluorescence spectrophotometric method relative to control. Type of data set: protein assay. The procedure, abridged:
as §1

Data set [13] deals with Plasma kallikrein (Homo sapiens) (UniProt P03952). Description: Inhibition of human plasma kallikrein using H-D-Pro-Phe-Arg-pNA as substrate at 1 uM after 30 mins by spectrophotometric method relative to control. The procedure, abridged: as §1
Plasma kallikrein (Homo sapiens), sequence (P03952 20-390 limits assumed): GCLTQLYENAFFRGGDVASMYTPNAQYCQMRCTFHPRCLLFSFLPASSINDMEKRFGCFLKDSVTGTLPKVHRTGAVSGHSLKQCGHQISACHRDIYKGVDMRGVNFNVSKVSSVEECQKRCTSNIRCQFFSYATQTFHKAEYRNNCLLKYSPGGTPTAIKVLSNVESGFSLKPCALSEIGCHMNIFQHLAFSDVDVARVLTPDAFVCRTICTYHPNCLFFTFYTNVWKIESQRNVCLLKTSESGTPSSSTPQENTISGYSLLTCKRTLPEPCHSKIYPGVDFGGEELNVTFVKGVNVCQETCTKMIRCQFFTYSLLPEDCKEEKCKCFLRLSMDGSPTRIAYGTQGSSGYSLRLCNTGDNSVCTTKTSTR
Plasma kallikrein (Homo sapiens), sequence (P03952 391-638 limits assumed): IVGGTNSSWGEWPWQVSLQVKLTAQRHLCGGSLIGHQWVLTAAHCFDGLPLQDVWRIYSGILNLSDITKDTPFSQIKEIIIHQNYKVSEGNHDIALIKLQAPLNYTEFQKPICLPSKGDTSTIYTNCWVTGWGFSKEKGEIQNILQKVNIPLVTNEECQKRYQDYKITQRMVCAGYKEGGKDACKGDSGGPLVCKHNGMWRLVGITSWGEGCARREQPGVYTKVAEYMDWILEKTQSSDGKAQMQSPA
Data set [14] has the same target. Description: Inhibition of human plasma kallikrein using H-D-Pro-Phe-Arg-pNA as substrate at 10 uM after 30 mins by spectrophotometric method relative to control. Put shortly:
as §1

In data set [15] the target is T5, Hepatocyte growth factor activator serine protease (Homo sapiens) (UniProt Q04756).
T5 sequence (whole entry): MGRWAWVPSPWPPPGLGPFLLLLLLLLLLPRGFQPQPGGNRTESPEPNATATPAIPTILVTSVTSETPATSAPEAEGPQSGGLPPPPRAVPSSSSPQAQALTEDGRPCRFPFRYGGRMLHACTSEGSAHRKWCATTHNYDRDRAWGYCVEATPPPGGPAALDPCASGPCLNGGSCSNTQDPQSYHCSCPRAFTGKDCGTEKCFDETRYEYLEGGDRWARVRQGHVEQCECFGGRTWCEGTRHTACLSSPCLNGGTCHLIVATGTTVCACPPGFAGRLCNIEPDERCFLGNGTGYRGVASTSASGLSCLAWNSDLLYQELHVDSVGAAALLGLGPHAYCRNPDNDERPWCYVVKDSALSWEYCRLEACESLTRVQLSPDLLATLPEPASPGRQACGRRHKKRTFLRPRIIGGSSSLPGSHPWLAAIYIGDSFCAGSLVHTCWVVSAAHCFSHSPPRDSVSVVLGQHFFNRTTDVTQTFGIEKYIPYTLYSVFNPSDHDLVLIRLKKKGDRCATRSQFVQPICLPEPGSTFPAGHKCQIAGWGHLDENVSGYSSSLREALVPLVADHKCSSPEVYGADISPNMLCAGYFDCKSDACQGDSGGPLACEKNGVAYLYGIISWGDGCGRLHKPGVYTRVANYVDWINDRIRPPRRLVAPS
Kind of data set: Inhibition of C-terminal 10-His tagged recombinant human HGFA (Gln36 to Ser655 residues) expressed in mouse […] cells 1 uM after 15 mins by fluorescence assay relative to control. Type of data set: cell-based.

As usually defined, the half-life is how long it takes for the measured level to halve. Low readings indicate fast loss, high ones slow loss. As a reminder, the IC50 is the concentration that inhibits the measured activity by half. As a reminder, the inhibition is how much of the control response was suppressed. Turning to `Cc1ccc(S(=O)(=O)N[C@@H](C(=O)Nc2ccc(C(=N)N)cc2)C2CCCCC2)cc1`, the results for the half-life at 3 µM in [1] and in data set [2] were 1.23 h and 1.48 h, respectively. In addition, in data set [3], the IC50 lay in the range of 38 to 70 nM. The inhibition entry in [4] was “inactive”. Also, the inhibition entry in data set [5] was “Active”. Further, the inhibition in data set [6] was 12%; in [7], < 10%; in data set [8], < 10%; in data set [9], < 10%; in data set [10] it was 52%; in [11], 83%. The inhibition in data set [12] was 96%; in [13], < 10%; in data set [14], 29%; in data set [15], 18%.

For the compound `N=C(N)c1ccc(NC(=O)[C@H](NS(=O)(=O)c2ccc(F)cc2)C2CCCCC2)cc1`, the half-life at 3 µM in data set [1] worked out at 0.8 h; in [2], 0.267 h. In addition, in [3], the IC50 worked out at 190 nM. Moreover, in data set [4], the inhibition result was “inactive”. In addition, in data set [5], the inhibition result was “Active”. The inhibition was 10% in [6]; < 10% in data set [7]; < 10% in data set [8]; < 10% in data set [9]; 40% in data set [10]; 77% in data set [11]. The inhibition in data set [12] came to 97%; in data set [13], 12%; in [14] it was 34%; in data set [15], 10%.

Turning to `Cc1ccc(S(=O)(=O)N[C@@H](C(=O)Nc2ccc(C(=N)N)cc2)c2ccccc2)cc1`, the values for the half-life at 3 µM in data set [1] and in data set [2] were 1.8 h and 0.883 h, respectively. In addition, the IC50 in data set [3] came to 22 nM. Also, the inhibition result in data set [4] and in data set [5] was “Active” each time. Further, the inhibition was 44% in data set [6]; < 10% in data set [7]; < 10% in data set [8]; < 10% in data set [9]; 27% in data set [10]; 54% in data set [11]. The inhibition was 93% in [12], 34% in data set [13], 85% in data set [14] and 16% in [15].
